Assay outcomes deposited in PubChem BioAssay by The Scripps Research Institute Molecular Screening Center.
HTRA1 inh: HTRA1 (human) protease inhibition | Q92743 | recombinant HTRA1, FP-rhodamine activity-based probe, fluorescence polarization | inhibition, % at 5.96 µM | actives 0.5% (n = 340,000) | AID 504803; in the data active = inhibition above about 36%
Target sequence (Q92743 whole entry, looked up): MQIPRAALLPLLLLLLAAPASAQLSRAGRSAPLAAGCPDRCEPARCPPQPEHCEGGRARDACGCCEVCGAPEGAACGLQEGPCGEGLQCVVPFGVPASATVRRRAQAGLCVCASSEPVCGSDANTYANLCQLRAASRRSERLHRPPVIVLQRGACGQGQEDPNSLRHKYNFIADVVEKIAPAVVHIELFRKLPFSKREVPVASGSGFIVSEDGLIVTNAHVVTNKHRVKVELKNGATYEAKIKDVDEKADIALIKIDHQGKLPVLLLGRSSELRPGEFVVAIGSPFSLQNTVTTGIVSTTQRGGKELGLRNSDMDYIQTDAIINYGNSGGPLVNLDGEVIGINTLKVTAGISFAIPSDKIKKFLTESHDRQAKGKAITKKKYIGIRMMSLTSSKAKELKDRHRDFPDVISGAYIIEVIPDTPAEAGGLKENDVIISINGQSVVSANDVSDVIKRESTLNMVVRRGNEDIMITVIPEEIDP
mABHD4 FP: ABHD4 (mouse) inhibition, primary FP screen | Q8VD66 | purified mABHD4, FP-Rh probe fluorescence polarization | inhibition, % at 8.92 µM | actives 0.54% (n = 370,000) | AID 720543;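 active = inhibition exceeding the mean over every tested compound plus 3 SD, cut at about 30% in these data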
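Assay system: wild-type mouse ABHD4 protein; compound: single nominal dose of 8.92 µM, 0.89% DMSO final; schedule: 45 min + 60 min at 25 °C; measured by: FP readout, ex 525 nm / em 598 nm; evaluation: % inhibition of FP-Rh probe binding versus controls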
SIAE primary: human SIAE inhibition, primary screen; Q9HAT2; SIAE FP-Rh probe binding, fluorescence polarization; inhibition, % at 9.66 µM; actives 0.69% (n = 370,000);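 active = inhibition above a cutoff: mean of compounds within the control limits plus 3 SD of those, cut at about 17% in these data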
TCR CD3 inh: human TCR-CD3 binding inhibition; inhibition, % at 9.4 µM; TAMRA-labeled TCR probe fluorescence, biochemical; actives 0.37% (n = 360,000); AID 651800; in the data active = inhibition above about 19%;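 also: recombinant mutant TCR 2C K166C tagged with TAMRA read by polarization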
PRMT1 FP inh: inhibitors of human PRMT1; recombinant PRMT1, activity-based probe fluorescence polarization; inhibition, % at 2.79 µM; actives 1.3% (n = 370,000); AID 652257;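 active = inhibition above about 21% made by adding two undisclosed values, limit read from the data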
Each line names hits and unclear results; the compound was inactive in the other large screens. Shown are actives, neighbours in structure and some others; about 2.7% of the full set was active somewhere.

CCOC(=O)c1ccc(N2C(=O)CC(Sc3ncccn3)C2=O)cc1 (centres undefined)	PRMT1 FP inh 21.4
COc1ccc(CCNC(=O)c2cc(S(=O)(=O)N3CCOCC3)ccc2F)cc1	none
Cc1cc(-n2c(C)cc(C(=O)CSc3ccc4c(c3)OCCO4)c2C)no1	PRMT1 FP inh 22
CN(C)C(=S)NC(=NCc1ccc([N+](=O)[O-])cc1)c1ccccc1	PRMT1 FP inh 22.3
O=C(O)c1cc(-c2ccco2)nc2ccccc12	PRMT1 FP inh 23
O=c1[nH]c2ccccc2c(O)c1O	PRMT1 FP inh 75.0
COC(=O)c1ccccc1-c1ccc(/C=N/NC(=O)c2cc3ccccc3o2)o1	none
Cc1cc(O)c(C=O)c2c1C(=O)Oc1c(CO)c(O)c3c(c1O2)C(O)OC3=O (centres undefined)	HTRA1 inh 41.1 (no result: mABHD4 FP, SIAE primary, TCR CD3 inh, PRMT1 FP inh)
O=C(NNc1ccccc1)OCc1ccccc1	none
CCNC(=O)COC(=O)c1cc(-c2ccco2)nc2ccccc12	PRMT1 FP inh 38
O=C(N[C@H](Cc1ccccc1)C(=O)N1CCCN(Cc2ccccc2F)CC1)[C@H]1O[C@@H](n2ccc(=O)[nH]c2=O)[C@H](O)[C@@H]1O	none (no result: HTRA1 inh)
Cc1ccc(OCC(O)CNC2CCCC2)cc1C (centres undefined)	none
COc1ccc(N2CCN(C(=O)c3ccc4c(c3)NC(=O)C(CSCc3ccccc3F)N4)CC2)cc1 (centres undefined)	PRMT1 FP inh 37
O=C(/C=C/c1ccc(-c2ccccc2)o1)c1ccccc1	PRMT1 FP inh 24.6
Cc1cccc(COC(=O)C(Cc2ccccc2)NC(N)=O)c1 (centres undefined)	none
Cc1ccc(-c2csc3ncn(-n4c(C)ccc4C)c(=O)c23)o1	PRMT1 FP inh 24.5
Cc1ccccc1-n1ncc(C(C)NS(=O)(=O)c2ccccc2Cl)c1C (centres undefined)	none
COc1ccc(C(=O)NCc2nnc(SCC(=O)Nc3nc4ccccc4s3)o2)cc1	PRMT1 FP inh 23
CCN(C(=O)c1ccco1)c1nc(CC(=O)Nc2ccc(Cl)cc2)cs1	none
N#Cc1cc(-c2ccccc2)nn1-c1ccccc1	PRMT1 FP inh 23
COc1ccc(-n2c(C)n[nH]c2=O)cc1	none
CCOc1ccc(NC(=O)CSc2nccn(-c3ccc4c(c3)OCCO4)c2=O)cc1	PRMT1 FP inh 22
Cc1csc(NC(=O)c2cc(-c3ccco3)nc3ccccc23)n1	PRMT1 FP inh 24
Cc1ccc(Oc2coc3cc(OC(=O)c4cccs4)ccc3c2=O)cc1	HTRA1 inh 70.0
COc1ccc(N2C(=O)CC(NCC#N)C2=O)cc1 (centres undefined)	none
COc1ccc(NC(=O)c2ccc(S(=O)(=O)N(C)c3ccccc3)cc2)cc1S(=O)(=O)N1CCOCC1	none
O=C(Nc1ccnn1C1CCN(C2CCOCC2)CC1)c1cccc(F)c1	none
COc1cccc2sc(Nc3nc(-c4cc5ccccc5oc4=O)cs3)nc12	TCR CD3 inh 19.0
CC(C)(C)OC(=O)NC1CCN(c2nc(-c3ccc(Br)cc3)cs2)CC1	none (no result: HTRA1 inh, TCR CD3 inh)
CCCCNC(=O)C1(C)CCN1C(=O)c1cc(C)n(C(C)(C)C)n1 (centres undefined)	none (no result: HTRA1 inh)
O=C(CSC1=NCCS1)Nc1ccc(F)cc1	none (no result: HTRA1 inh)
O=C(O)/C=C\C(=O)Nc1ccccc1C#Cc1ccc(Br)cc1	PRMT1 FP inh 22
CC(C)c1[nH]nc2c1C1(CCN(Cc3ccccc3)CC1)C(C#N)=C(N)O2	none
Brc1ccccc1C1Cc2nnccc2CN1 (centres undefined)	none (no result: HTRA1 inh)
COC(=O)[C@]1(Sc2ccc(C)cc2)CC(=O)N[C@@H]1c1ccco1	PRMT1 FP inh 21.3 (no result: HTRA1 inh)
CCOC(=O)/C(=N\Nc1ccccc1)S(=O)(=O)c1ccccc1	none
CCCCS(=O)c1c(O)c2ccccc2[nH]c1=O (centres undefined)	PRMT1 FP inh 22.2
CN(C)CCOC(=O)Cc1ccc(Cl)cc1	none
COc1ccc(-[n+]2c(C)cc(/C=C3\Sc4ccccc4N3C)cc2C)cc1	PRMT1 FP inh 24.3
CCN(C(=O)CCc1cn(CC)c2ccccc12)c1ccc(Oc2cccnc2)cc1	none (no result: HTRA1 inh)
O=C(CSC1=NCCS1)Nc1nc2ccccc2s1	PRMT1 FP inh 42
CCOC(=O)c1nncc(-c2ccccc2)n1	none
Cn1cnnc1SCC(=O)Nc1ccc(S(=O)(=O)N2CCCC2)cc1	none
CCOC(=O)C1=C(c2ccccc2)N=c2s/c(=C\c3cc(OC)c(OC)c(OC)c3)c(=O)n2C1c1cccs1 (centres undefined)	none
OCCCNc1ncnc2c1ncn2[C@H]1CN(Cc2ccc3c(c2)OCO3)C[C@@H](CO)O1	none (no result: HTRA1 inh)
COc1ccc(NCc2nnc(SCC(=O)Nc3ccccc3OC)o2)cc1	PRMT1 FP inh 22
Cc1ccc(N/C=C/C(=O)c2cccs2)cc1C	none (no result: HTRA1 inh)
Oc1ccc(O)c(Cc2nc3ccccc3s2)c1	PRMT1 FP inh 49.4
COc1ccc(OCCn2cc(/C=N/NC(=O)c3ccncc3)c3ccccc32)cc1	none
CNC(=S)N/N=C/c1cn(CCOc2ccccc2OC)c2ccccc12	none
CCC(=O)N(Cc1ccco1)c1nc(C(=O)Nc2ccc(Cl)cc2)c(C)s1	PRMT1 FP inh 21.3
O=C(Nc1ccc(Cl)cc1)c1cc2c(cc1O)[nH]c1ccccc12	SIAE primary 51.3
CC(C)(C)NC(=O)C(c1cc2ccccc2o1)n1c(=O)c(-c2ccco2)nc2ccccc21 (centres undefined)	PRMT1 FP inh 23 (no result: HTRA1 inh)
COc1cc(N2C(=O)C=CC2=O)c(OC)cc1Cl	PRMT1 FP inh 90
Cc1ccc(Nc2n[nH]c(=S)s2)cc1F	PRMT1 FP inh 21.5
CS(=O)(=O)c1ccccc1-c1nnc(NC(=O)c2ccc3ncsc3c2)o1	PRMT1 FP inh 28
CCOC(=O)C1=C(c2ccccc2)N=c2s/c(=C\c3ccco3)c(=O)n2C1c1cccs1 (centres undefined)	PRMT1 FP inh 23
CC(=O)Nc1ccc(CN2C(=O)C(C)ON=C2c2ccccc2-c2ccco2)cc1 (centres undefined)	PRMT1 FP inh 23 (no result: HTRA1 inh)
Cc1ccc(NNC(=O)Nc2ccc(Cl)cc2)nn1	PRMT1 FP inh 24.2 (no result: HTRA1 inh)
Cc1ccc(S(=O)(=O)N2C[C@H]3n4c(=O)ccc(=O)n4C[C@H](OC(=O)NCC4CCCCC4)[C@@]3(O)C2)cc1	none
CN(CC(=O)Nc1ccc(Cl)cc1F)C1=NS(=O)(=O)c2ccccc21	none
O=C(C1CCCO1)N1CCN(Cc2c(O)ccc3ccccc23)CC1 (centres undefined)	PRMT1 FP inh 23
O=C(CN(Cc1ccc(F)cc1)C(=O)CCC(=O)Nc1ccccn1)NCc1ccc(F)cc1	none
Cc1cccc(CN[C@@H]2CC[C@@]34CCCN3C(=O)CCC[C@H]4C2)c1	none (no result: HTRA1 inh, TCR CD3 inh)
O=C(NNc1cccc(Cl)n1)Nc1ccc(Cl)cc1	none
Clc1ccc(-c2nnc3n2N=C(c2ccc(-c4ccccc4)cc2)CS3)c(Cl)c1	none (no result: HTRA1 inh, TCR CD3 inh)
